PMI act satM6P: human PMI activators, high substrate, primary screen, biochemical, fluorescence intensity, near-saturating mannose 6-phosphate; activation factor at 20 µM; Mannose-6-phosphate isomerase (Homo sapiens), P34949; 190,000 tested, 0.34% active; coupled PMI enzyme assay, resazurin fluorescence, 20 min; stronger effect = higher value; 1 = untreated enzyme, 0 = substrate-free blank; AID 1216, 2008;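 active = activation factor of 2 or more at 20 µM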
Target sequence (P34949 whole entry, looked up): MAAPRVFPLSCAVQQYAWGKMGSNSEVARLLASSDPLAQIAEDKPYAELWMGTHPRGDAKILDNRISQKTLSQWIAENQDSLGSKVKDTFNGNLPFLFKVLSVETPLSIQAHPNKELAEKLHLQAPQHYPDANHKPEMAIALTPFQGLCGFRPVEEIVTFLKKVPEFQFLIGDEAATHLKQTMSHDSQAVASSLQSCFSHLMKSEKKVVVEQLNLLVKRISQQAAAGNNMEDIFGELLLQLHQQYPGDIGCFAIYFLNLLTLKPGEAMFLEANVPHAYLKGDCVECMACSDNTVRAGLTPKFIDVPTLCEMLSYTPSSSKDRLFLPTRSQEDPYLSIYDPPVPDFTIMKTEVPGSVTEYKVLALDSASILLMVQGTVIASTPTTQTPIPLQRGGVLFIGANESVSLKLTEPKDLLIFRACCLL
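Technique: Diaphorase-driven resazurin-to-resorufin fluorescence, excitation 544, emission 590 nm | Assay system: Human PMI in coupled enzyme assay | Times: Enzyme reaction with compound 20 min at room temperature | Medium: HEPES-buffered pH 7.4 with magnesium and detergent | Reagent: Mannose-6-phosphate 1.0 mM (near-saturating) plus 0.22 mM NADP+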
PMI act: activators of human PMI, primary screen, biochemical, fluorescence intensity, near-Km mannose 6-phosphate. Mannose-6-phosphate isomerase (Homo sapiens), P34949. activation factor at 20 µM. AID 1214, 2008. purified human PMI, coupled resazurin fluorescence, 20 min; stronger effect = higher value; 1 = vehicle control, 0 substrate-free wells. 190,000 tested, 0.005% active;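 active = activation factor of 2 or more at 20 µM, relative to plate controls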
Diaph act CS: compounds boosting diaphorase resazurin reduction – biochemical, uHTS, resorufin fluorescence, counter-screen for diaphorase-coupled primary assays, primary screen; Diaphorase/resazurin coupled assay, 16 min; stronger effect = higher value; 1 = vehicle wells, 0 = NADH-free wells; 190,000 tested, 0.005% active; activation factor at 20 µM;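 active = diaphorase activity raised at least twofold by the compound at 20 µM; inactive = activation factor below 2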
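Material: purified diaphorase enzyme from Clostridium kluyveri / Medium: HEPES pH 7.4 buffer with MgCl2 and Tween 20 / Schedule: enzyme reaction of 16 min at room temperature / Measured by: resorufin fluorescence, excitation 544 nm, emission 590 nm / Evaluation: rise in resorufin formation, marking diaphorase activation or chemical reduction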
WT yeast gro inh: growth inhibition of WT strain, primary screen, mitochondrial fusion inhibitor project, WT and mutant strains, chemical genetic; mitochondrial fusion phenotypic screen; inhibition, % at 10 µM; 190,000 tested, 2.1% active; in the data active = inhibition above about 58%; tested in S. cerevisiae
L major viab: Leishmania major promastigote growth inhibition, primary screen; Leishmania major promastigotes, resazurin fluorescence viability; 200,000 tested, 9% active; inhibition, % at 10 µM; in the data active = inhibition above about 50%;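 note: promastigotes grown with compound for 44 hours at 28 °C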
The depositor's hits bear a star. The list is not random: actives were taken first. Their share in the collection is about 10%.

Screening CC[C@@H](C)C(NC(=O)OC(C)(C)C)c1cn([C@@H](Cc2ccc(O)cc2)C(=O)N2CCN(C(=O)OC(C)(C)C)CC2)nn1 (stereo not given in full) returned PMI act satM6P 1, PMI act 0.9, Diaph act CS 1, WT yeast gro inh -3 and L major viab -3.
Screening COc1ccc(Cl)cc1-c1n[nH]c(=S)n1C1CCCCC1 returned PMI act satM6P 0.9, PMI act 1, Diaph act CS 0.8, WT yeast gro inh -1 and L major viab 5.
`COc1ccc(C2CC(c3cccs3)=NN2C(=O)CSc2nc3c(cnn3-c3ccccc3)c(=O)[nH]2)cc1` (stereo not given) gave PMI act satM6P 0.9, PMI act 1, Diaph act CS 0.8, WT yeast gro inh -11 and L major viab 85*.
For CC1CCN(CC(=O)Nc2ccc(N3CCCCCC3)cc2)CC1 the results were PMI act satM6P 0.6, PMI act 0.7, Diaph act CS 0.8, WT yeast gro inh 3 and L major viab 78*.
`CN(C)CCCN(C(=O)CCc1ccccc1)c1nc2ccc(Br)cc2s1` gave PMI act satM6P 1.2, PMI act 1.1, Diaph act CS 1.1, WT yeast gro inh 92 and L major viab 61*.
O=C(Cn1c(=O)sc2ccccc21)Nc1ccc(O)cc1 was read as PMI act satM6P 1, PMI act 1.1, Diaph act CS 1.1, WT yeast gro inh 7 and L major viab -1.
`CCOC(=O)C1(Cc2cccc(OC)c2)CCN(C2CCOCC2)CC1` gave WT yeast gro inh 3 and L major viab 81*.
For CCOC(=O)c1sc(NC(=O)CSc2nc3c(c(=O)n2-c2ccc(C)cc2)SCC3)c(C(=O)OCC)c1C the results were PMI act satM6P 0.9, PMI act 0.9, Diaph act CS 0.9, WT yeast gro inh 0 and L major viab 8.
`CN1CCN(c2ccccc2NC(=O)c2ccc(N3CCCC3)c([N+](=O)[O-])c2)CC1` gave PMI act satM6P 0.9, PMI act 0.9, Diaph act CS 1, WT yeast gro inh 15 and L major viab 65*.
Screening CCCCNc1nnc(SCC(=O)c2c[nH]c3ccccc23)s1 returned PMI act satM6P 1, PMI act 1, Diaph act CS 0.9, WT yeast gro inh 12 and L major viab 67*.
For CC(C)C(OC(=O)c1cccc(S(=O)(=O)NCC(F)(F)F)c1)C(=O)NC(N)=O (stereo not given) the results were PMI act satM6P 1.1, PMI act 1, Diaph act CS 1.1, WT yeast gro inh -7 and L major viab 0.
`O=C(O)c1ccc(N2C(=O)/C(=C/c3ccc(-c4ccc([N+](=O)[O-])cc4)o3)C=C2c2ccccc2)cc1` gave PMI act satM6P 1.3, PMI act 1.2, Diaph act CS 0.4, WT yeast gro inh 16 and L major viab 99*.
`Cc1cc2c(c(=O)o1)C(c1cccs1)C(C#N)=C(N)O2` (stereo not given) gave PMI act satM6P 0.9, PMI act 0.9, Diaph act CS 1, WT yeast gro inh -10 and L major viab 62*.
COc1ccc(OCCCN2CCCCCC2)cc1 was read as PMI act satM6P 1.1, PMI act 1, Diaph act CS 1.1, WT yeast gro inh 1 and L major viab 99*.
`C=CCn1c(SCC(=O)NCC2CCCO2)nnc1-c1ccccc1` (stereo not given) gave PMI act satM6P 0.8, PMI act 0.9, Diaph act CS 0.8, WT yeast gro inh -6 and L major viab -5.
Screening COc1ccc(CC(=O)NNC(=S)Nc2ccccc2)cc1Br returned PMI act satM6P 1, PMI act 1.1, Diaph act CS 0.9, WT yeast gro inh -13 and L major viab -4.
O=S(=O)(c1ccccc1)N1CCN(C2CCCCCCC2)CC1 was read as PMI act satM6P 1.1, PMI act 1, Diaph act CS 1.1, WT yeast gro inh 4 and L major viab 45.
`c1ccc(CNCC2COc3ccccc3O2)cc1` (stereo not given) gave PMI act satM6P 1, PMI act 1.1, Diaph act CS 0.9, WT yeast gro inh -2 and L major viab 91*.
`O=C(C1CC1)N1N=C(C2CCCCC2)CC1(O)C(F)(F)F` (stereo not given) gave PMI act satM6P 1, PMI act 0.9, Diaph act CS 0.9, WT yeast gro inh 11 and L major viab -7.
`Cc1nn(-c2ccccc2)c(C)c1/C=N\NS(=O)(=O)c1ccc(Cl)cc1` gave PMI act satM6P 1, PMI act 0.9, Diaph act CS 0.8, WT yeast gro inh 18 and L major viab -6.
Screening N#Cc1nc(-c2cccs2)oc1NCCN1CCOCC1 returned PMI act satM6P 0.9, PMI act 0.8, Diaph act CS 0.9, WT yeast gro inh 5 and L major viab -1.
For CC(C)(C)c1ccc(Cn2ccc(-c3ccc4c(c3)OCO4)n2)cc1 the results were PMI act satM6P 0.9, PMI act 0.9, Diaph act CS 1, WT yeast gro inh -6 and L major viab -4.
Screening CCOc1ccc(CNC(=S)NCc2ccc(OCC)cc2)cc1 returned PMI act satM6P 0.9, PMI act 0.8, Diaph act CS 0.9, WT yeast gro inh 13 and L major viab -3.
For CC(=O)/C=C1\N(C)c2ccc(C)cc2C1(C)C the results were PMI act satM6P 1, PMI act 1.1, Diaph act CS 0.9, WT yeast gro inh -2 and L major viab 91*.
`OCCC1CN(Cc2c(F)cccc2Cl)CCN1C1CCCCC1` (stereo not given) gave PMI act satM6P 1, PMI act 1, Diaph act CS 1, WT yeast gro inh -2 and L major viab 53*.
For CCc1cccc(Nc2c([N+](=O)[O-])cc(C(=O)N3CC(=O)Nc4ccccc43)cc2[N+](=O)[O-])c1 the results were PMI act satM6P 1, PMI act 1, Diaph act CS 0.8, WT yeast gro inh 7 and L major viab 79*.
Screening CC1CCCC(NC(=O)COC(=O)CCc2ccccc2)C1C (stereo not given) returned PMI act satM6P 1, PMI act 1, Diaph act CS 0.9, WT yeast gro inh 5 and L major viab -9.
CCNC(=S)N(CCc1c(C)[nH]c2ccc(Cl)cc12)Cc1ccco1 was read as PMI act satM6P 0.9, PMI act 0.8, Diaph act CS 0.8, WT yeast gro inh 78* and L major viab 43.
